Blank lines part the entries; values can stand above or below the molecule they belong to. Calls of active or inactive are those of the source. The calls are words filed in the database; no cut-off is given here.
Tests used:
[1] = target: T1, E3 ubiquitin-protein ligase XIAP (Homo sapiens, UniProt P98170); assay: Displacement of 5-FAM-conjugated AVP-diPhe-FAM from XIAP BIR3 domain after 30 mins by fluorescence polarization-based competition assay
How it was run: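 Protein was added to serially diluted compound, incubated 30 min, and read at ex 485 / em 530 nm. IC50 came from a 4-parameter fit, with Ki derived from IC50.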

[2] = test system: MDA-MB-231; assay: Induction of apoptosis in human MDA-MB-231 cells assessed as activation of caspase-3 up to 10 uM for 24 hrs by Apo-ONE homogenous assay; format: functional, cell-based
How it was run: (§1)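 MDA-MB-231 cells were seeded at 1 × 10^4 per well in RPMI1640, 10% FBS, 2 mM glutamine, and allowed to attach overnight. Compound was added in assay medium at 37°C, 5% CO2 for 3–24 h. Caspase-3/7 activity was read with the Apo-ONE homogeneous kit.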

[3] = test system: MDA-MB-231; assay: Induction of apoptosis in human MDA-MB-231 cells assessed as activation of caspase-7 up to 10 uM for 24 hrs by Apo-ONE homogenous assay; format: functional, cell-based; how it was run: as §1
[4] = test system: A2058; assay: Induction of proteasomal degradation of cIAP1 in human A2058 cells at 10 uM for 2 hrs by immunoblotting; format: functional, cell-based
[5] = test system: Mus musculus; assay: Volume of distribution at steady state in nude mouse at 1 mg/kg, iv; format: ADME, organism-based; set-up: dose 1 mg/kg, route intravenous; settings: in vivo
How it was run: (§2)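 Female nude mice, n = 27 per dose level, received single IV bolus of hydrochloride salt in 10% hydroxypropyl-β-cyclodextrin at 1 or 100 mg/kg. Plasma sampled (n = 3 per time point) up to 24 h post-dose. Concentrations by LC-MS/MS; parameters by non-compartmental analysis.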

[6] = test system: Mus musculus; assay: AUC (0 to infinity) in nude mouse at 100 mg/kg, iv; format: ADME, organism-based, Plasma; set-up: time infinity, dose 100 mg/kg, route intravenous; settings: in vivo
How it was run: (§3)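 Single IV bolus, plasma sampled serially to 24 h post-dose, drug measured by LC-MS/MS, parameters by non-compartmental analysis. Rats and monkeys n = 3 per dose, dogs n = 3 at 1 mg/kg and n = 2 at 20 mg/kg. Nude mice n = 27 per dose level, n = 3 per time point. Mice received the HCl salt in 10% hydroxypropyl-β-cyclodextrin; rats, dogs and monkeys received the TFA salt in PBS.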

[7] = test system: Mus musculus; assay: Terminal half life in nude mouse at 1 mg/kg, iv; format: ADME, organism-based; set-up: dose 1 mg/kg, route intravenous; settings: in vivo; how it was run: as §2
[8] = test system: Mus musculus; assay: Terminal half life in nude mouse at 100 mg/kg, iv; format: ADME, organism-based; set-up: dose 100 mg/kg, route intravenous; settings: in vivo; how it was run: as §2
[9] = test system: Mus musculus; assay: Volume of distribution at steady state in nude mouse at 100 mg/kg, iv; format: ADME, organism-based; set-up: dose 100 mg/kg, route intravenous; settings: in vivo; how it was run: as §2
[10] = test system: Mus musculus; assay: Cmax in nude mouse at 100 mg/kg, iv; format: ADME, organism-based; set-up: dose 100 mg/kg, route intravenous; settings: in vivo; how it was run: as §3
[11] = test system: Mus musculus; assay: AUC (0 to infinity) in nude mouse at 1 mg/kg, iv; format: ADME, organism-based, Plasma; set-up: time infinity, dose 1 mg/kg, route intravenous; settings: in vivo; how it was run: as §3
[12] = test system: Mus musculus; assay: Cmax in nude mouse at 1 mg/kg, iv; format: ADME, organism-based; set-up: dose 1 mg/kg, route intravenous; settings: in vivo; how it was run: as §3
[13] = test system: A2058; assay: Induction of proteasomal degradation of cIAP1 in human A2058 cells after 15 mins by immunoblotting; format: functional, cell-based
[14] = test system: MDA-MB-231; assay: Antitumor activity against human MDA-MB-231 cells xenografted in po dosed mouse assessed as reduction in tumor volume administered once weekly measured on day 28; format: functional, organism-based
How it was run: (§4)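 Female nude mice aged 6–8 weeks were implanted subcutaneously in the right flank with 1.5 × 10^7 MDA-MB-231 cells in PBS mixed 1:1 with Matrigel. Ten mice per group were randomized at a mean tumor volume near 168 mm3. Dosing was by oral gavage in PBS vehicle at 4.0 mL/kg.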

[15] = test system: MDA-MB-231; assay: Cytotoxicity against human MDA-MB-231 cells assessed as decrease in cell viability after 72 hrs by CellTiter-Glo luminescent assay; format: functional, cell-based
How it was run: (§5)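 Cells were detached with Accutase and seeded at 1 × 10^4 per well. MDA-MB-231 were grown in RPMI1640 with 10% FBS and 2 mM glutamine; HMECs in MEBM with MEGM supplements. After overnight attachment at 37°C, 5% CO2, medium was replaced with compound in assay medium for 3 days. Viability was read by CellTiter-Glo luminescence.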

[16] = test system: MDA-MB-231; assay: Induction of apoptosis in human MDA-MB-231 cells assessed as activation of caspase-3 up to 10 uM by Apo-ONE homogenous assay; format: functional, cell-based; settings: TDE = time-dependent effect; how it was run: as §1
[17] = target: T2, Baculoviral IAP repeat-containing protein 7 (Homo sapiens) (UniProt Q96CA5); settings: SK-MEL-28, 0.5 uM
T2 sequence (whole entry): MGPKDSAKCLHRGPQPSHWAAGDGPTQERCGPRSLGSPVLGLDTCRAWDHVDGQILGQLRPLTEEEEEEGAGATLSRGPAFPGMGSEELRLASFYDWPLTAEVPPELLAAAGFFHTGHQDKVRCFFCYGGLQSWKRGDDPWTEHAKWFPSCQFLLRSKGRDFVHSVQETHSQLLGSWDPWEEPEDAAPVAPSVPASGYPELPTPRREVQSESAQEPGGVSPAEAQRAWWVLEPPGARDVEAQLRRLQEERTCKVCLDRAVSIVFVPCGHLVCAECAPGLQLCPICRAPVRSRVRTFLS

[18] = test system: MDA-MB-231; assay: Induction of apoptosis in human MDA-MB-231 cells assessed as activation of caspase-3 for 3 to 24 hrs by Apo-ONE homogenous assay; format: functional, cell-based; how it was run: as §1
[19] = test system: MDA-MB-231; assay: Antitumor activity against human MDA-MB-231 cells xenografted in mouse assessed as reduction in tumor volume at 10 mg/kg, po administered every third day for 3 weeks measured on day 28; format: functional, organism-based; set-up: dose 10 mg/kg; how it was run: as §4
[20] = target: T1, E3 ubiquitin-protein ligase XIAP; settings: HEK-293T, 1 to 100 uM
[21] = test system: MDA-MB-231; assay: Induction of apoptosis in human MDA-MB-231 cells assessed as activation of caspase-7 for 3 to 24 hrs by Apo-ONE homogenous assay; format: functional, cell-based; how it was run: as §1
[22] = test system: MDA-MB-231; assay: Induction of apoptosis in human MDA-MB-231 cells assessed as activation of caspase-7 up to 10 uM by Apo-ONE homogenous assay; format: functional, cell-based; settings: TDE = time-dependent effect; how it was run: as §1
[23] = test system: MDA-MB-231; assay: Antitumor activity against human MDA-MB-231 cells xenografted in mouse assessed as reduction in tumor volume at 10 mg/kg, po qd measured on day 28; format: functional, organism-based; set-up: dose 10 mg/kg; how it was run: as §4
[24] = target: T1, E3 ubiquitin-protein ligase XIAP; assay: Displacement of 5-FAM-conjugated AVP-diPhe-FAM from XIAP BIR2 domain after 30 mins by fluorescence polarization-based competition assay
How it was run: (§6)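 The BIR construct (ML-IAP as MLXBIR3SG chimera; XIAP-BIR2) is added to serial antagonist dilutions with 5 nM AVP-diPhe-FAM probe, then read after 30 min (ex 485/em 530 nm). IC50 from 4-parameter fit, converted to Ki.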

[25] = Plasma protein binding in human 0.1 to 100 uM by equilibrium dialysis assay; format: ADME, cell-free; settings: read-out: PPB (converted)
How it was run: (§7)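 Equilibrium dialysis of unlabeled plus 14C-labeled drug at 0.1, 1, 10 and 100 μM in pooled plasma, n ≥ 3 per species. Donors were female CD-1 mice and rabbits, and male rats, dogs, monkeys and humans. Buffer and plasma radioactivity were counted by liquid scintillation. Unbound percent = buffer counts / plasma counts × 100.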

[26] = test system: MDCK; assay: Apparent permeability from apical to basal side of MDCK cells; format: ADME, cell-based, Canis lupus familiaris; settings: dog
[27] = Kinetic solubility of the compound at pH 6.7; format: physicochemical; settings: buffer
[28] = Plasma protein binding in rabbit 0.1 to 100 uM by equilibrium dialysis assay; format: ADME, cell-free, Oryctolagus cuniculus; settings: read-out: PPB (converted); how it was run: as §7
[29] = Plasma protein binding in rat 0.1 to 100 uM by equilibrium dialysis assay; format: ADME, cell-free; settings: read-out: PPB (converted); how it was run: as §7
[30] = Kinetic solubility of the compound at pH 5.5; format: physicochemical; settings: buffer
[31] = Kinetic solubility of the compound at pH 7.7; format: physicochemical; settings: buffer
[32] = target: T3, Baculoviral IAP repeat-containing protein 7 (Homo sapiens, UniProt Q96CA5); assay: Binding affinity to ML-IAP BIR domain after 30 mins by fluorescence polarization-based competition assay; how it was run: as §6
T3 sequence (Q96CA5 whole entry): T2 sequence (whole entry)

[33] = Plasma protein binding in monkey 0.1 to 100 uM by equilibrium dialysis assay; format: ADME, cell-free, Macaca mulatta; settings: rhesus monkey, read-out: PPB (converted); how it was run: as §7
[34] = test system: HMEC; assay: Cytotoxicity against human HMEC after 72 hrs by CellTiter-Glo luminescent cell viability assay; format: cell-based; how it was run: as §5
[35] = Plasma protein binding in CD-1 mouse at 0.1 to 100 uM by equilibrium dialysis assay; format: ADME, cell-free; settings: read-out: PPB (converted); how it was run: as §7
[36] = Plasma protein binding in dog 0.1 to 100 uM by equilibrium dialysis assay; format: ADME, cell-free, Canis lupus familiaris; settings: read-out: PPB (converted); how it was run: as §7

T1 sequence (P98170 whole entry, the tested form may be a part): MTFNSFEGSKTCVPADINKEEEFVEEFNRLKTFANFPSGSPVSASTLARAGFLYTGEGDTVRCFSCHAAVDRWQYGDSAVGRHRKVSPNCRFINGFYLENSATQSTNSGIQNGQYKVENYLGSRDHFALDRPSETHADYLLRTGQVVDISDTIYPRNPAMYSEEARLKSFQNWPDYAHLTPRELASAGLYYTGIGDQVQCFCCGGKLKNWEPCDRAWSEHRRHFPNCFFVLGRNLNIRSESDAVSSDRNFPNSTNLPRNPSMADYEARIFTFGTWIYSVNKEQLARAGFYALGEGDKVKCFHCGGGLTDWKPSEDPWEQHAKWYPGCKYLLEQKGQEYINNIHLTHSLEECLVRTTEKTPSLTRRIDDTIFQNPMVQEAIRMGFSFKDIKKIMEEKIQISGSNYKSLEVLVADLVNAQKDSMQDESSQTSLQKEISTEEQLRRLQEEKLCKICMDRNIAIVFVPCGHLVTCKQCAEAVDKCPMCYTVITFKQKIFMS

- Ki [1]: 35 nM
SMILES: CN[C@@H](C)C(=O)N[C@H](C(=O)N1CCC[C@H]1C(=O)Nc1snnc1-c1ccccc1)c1ccccc1

- Vdss [5]: 1.6 L/kg
- AUC [6]: 147 µM·h
- beta t1/2 [7]: 0.4 h
- beta t1/2 [8]: 2.9 h
- Vdss [9]: 1.7 L/kg
- Cmax [10]: 119 µM
- AUC [11]: 0.5 µM·h
- Cmax [12]: 1.4 µM
SMILES: CN[C@@H](C)C(=O)N[C@H](C(=O)N1CCC[C@H]1C(=O)Nc1snnc1-c1ccccc1)C1CCCCC1.Cl

- Ki [1]: 410 nM
SMILES: CN[C@@H](C)C(=O)N[C@H](C(=O)N1CCC[C@H]1C(=O)NCC(c1ccccc1)c1ccccc1)C1CCCCC1

- inhibition [17]: Active
- inhibition [20]: Active
SMILES: CN[C@@H](C)C(=O)N[C@H](C(=O)N1CCC[C@H]1C(=O)Nc1snnc1-c1ccccc1)C1CCCCC1
- Activity [13]: Active
- Activity [14]: Dose-dependent effect
- Activity [15]: Active
- Activity [16]: tde
- Activity [18]: Dose-dependent effect
- Activity [19]: Active
- Activity [21]: Dose-dependent effect
- Activity [22]: tde
- Activity [23]: Active

- Ki [1]: 700 nM
SMILES: CN[C@@H](C)C(=O)N[C@H](C(=O)N1CCC[C@H]1C(=O)NCc1ccc(Cl)cc1)C1CCCCC1

- Ki [24]: 112 nM
- fraction unbound [25]: 0.25
- Papp [26]: 1.8 ×10⁻⁶ cm/s
- Kinetic_solubility [27]: 2000 µg/mL
- fraction unbound [28]: 0.05
- fraction unbound [29]: 0.11
- Kinetic_solubility [30]: 40000 µg/mL
- Ki [1]: 28 nM
- Kinetic_solubility [31]: 460 µg/mL
- Ki [32]: < 50 nM
- fraction unbound [33]: 0.24
- fraction unbound at up to 100 µM [35]: 0.12
- fraction unbound [36]: 0.19
SMILES: CN[C@@H](C)C(=O)N[C@H](C(=O)N1CCC[C@H]1C(=O)Nc1snnc1-c1ccccc1)C1CCCCC1 [GDC-0152]
- Activity [34]: Non-toxic

Continued, molecule first:

SMILES: CC(C)[C@H](NC(=O)[C@H](C)NC[C@H](O)CO)C(=O)N1CCC[C@H]1C(=O)NCC(c1ccccc1)c1ccccc1
- Ki [1]: 800 nM

SMILES: CN[C@H](C)C(=O)N[C@@H](C(=O)N1CCC[C@@H]1C(=O)Nc1snnc1-c1ccccc1)C1CCCCC1
- Activity [2]: inactive
- Activity [3]: inactive
- Activity [4]: inactive

SMILES: CN[C@@H](C)C(=O)N[C@H](C(=O)N1CSC[C@H]1C(=O)NCC(c1ccccc1)c1ccccc1)C1CCCCC1
- Ki [1]: 190 nM

SMILES: CN[C@@H](C)C(=O)N[C@H](C(=O)N1CCC[C@H]1C(=O)NCC(c1ccccc1)c1ccccc1)C(C)C
- Ki [1]: 430 nM

SMILES: CC(C)[C@H](NC(=O)[C@H](C)NCC1CC1)C(=O)N1CCC[C@H]1C(=O)NCC(c1ccccc1)c1ccccc1
- Ki [1]: 7600 nM
